HCV core dimer: inhibitors of HCV core protein dimerization, primary screen, biochemical, TR-FRET, high-throughput. TR-FRET GST/Flag-core106 dimerization, 1536-well. 300,000 tested, 0.33% active. inhibition, % at 5 µM;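 active = inhibition above the mean of all tested compounds plus 3 SD, set per screening campaign, cut at about 45% in these data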
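Assay system – GST-tagged and Flag-tagged HCV core protein residues 1-106 · Quantity – core106 proteins, GST 13.5 nM and Flag 17 nM · Benchmarks – unlabelled core106 and no-GST-core106 wells · Read-out basis – percent inhibition of core106 dimerization signal · Detection – time-resolved FRET, ex 340 nm, em 617 and 671 nm · Schedule – 4 h at 22.5 °C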
VIM-2 inhibitor: VIM-2 metallo-beta-lactamase inhibitors, primary screen, biochemical, epi-absorbance readout, Pseudomonas aeruginosa enzyme | purified VIM-2, nitrocefin hydrolysis, epi-absorbance fluorescence | inhibition, % at 5.6 µM | 290,000 tested, 0.89% active | AID 1527, 2009;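 active = inhibition above the mean of all tested compounds plus 3 SD, cutoff set per screening run, cut at about 7.5% in these data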;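 note: red hydrolysis product quenches plate fluorescence so inhibitors raise well fluorescence; 0% = enzyme with DMSO and 100% = DMSO without enzyme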
SUMO HTRF inh: inhibitors of in vitro SUMOylation cascade, primary screen, biochemical, HTRF, uHTS. HTRF SUMOylation assay, SAE1/SAE2 + UBC9. inhibition, % at 35 µM. 290,000 tested, 0.36% active. AID 2006, 2009; in the data active = inhibition above about 50%, passing the limit was not always enough
Target sequence (P63279 whole entry, looked up): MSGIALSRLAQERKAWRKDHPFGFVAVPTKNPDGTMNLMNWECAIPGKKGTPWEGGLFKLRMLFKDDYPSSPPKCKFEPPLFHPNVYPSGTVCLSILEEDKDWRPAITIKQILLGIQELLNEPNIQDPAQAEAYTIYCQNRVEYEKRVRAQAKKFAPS
IMP-1 inhibitor: IMP-1 metallo-beta-lactamase inhibitors, primary screen, biochemical, epi-absorbance readout, Pseudomonas aeruginosa enzyme | metallo-beta-lactamase IMP-1 (Pseudomonas aeruginosa) | purified IMP-1, nitrocefin hydrolysis, epi-absorbance fluorescence | inhibition, % at 5.6 µM | 290,000 tested, 0.45% active | AID 1556, 2009;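 active = inhibition above the mean plus 3 SD of all compounds in the same screening run, cut at about 4.5% in these data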;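 note: 0% = IMP-1 with DMSO and 100% = DMSO wells lacking enzyme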
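System: Purified recombinant IMP-1 metallo-beta-lactamase enzyme | Measured by: Fluorescence quenching readout, ex 480/em 530 nm | Replication: Singlicate | Incubation: 15 min preincubation plus 25 min reaction at 25 °C | Evaluation: Percent inhibition from optical density relative to buffer-blank wells | Benchmarks: DMSO with and without IMP-1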
HCV NS3 hel inh: inhibitors of HCV NS3 helicase, primary screen, biochemical, Cy5 molecular beacon fluorescence; Hepatitis C virus NS3 helicase; NS3 helicase DNA unwinding; inhibition, % at 10.9 µM; 290,000 tested, 0.56% active; AID 1800, 2009;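 active = inhibition above the mean of all tested compounds plus 3 SD, set per campaign, cut at about 35% in these data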;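 note: 0% = DMSO wells and 100% = thioflavine S control wells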
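assay system = NS3 helicase fragment of HCV | buffer or medium = MOPS pH 6.5, MgCl2, DTT, Tween20, BSA | timing = 60 min unwinding reaction at 25 °C after ATP addition | signal = Cy5 beacon fluorescence read at start and 1 h | read-out basis = % inhibition of unwinding | control set = low DMSO, high thioflavine S at 110 µM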
PHOSPHO1 block: PubChem AID 1565; recombinant PHOSPHO1, absorbance phosphatase assay; inhibition, % at 13.3 µM; 290,000 tested, 1.1% active; in the data active = inhibition above about 60%
Target sequence (Q8TCT1 whole entry, looked up): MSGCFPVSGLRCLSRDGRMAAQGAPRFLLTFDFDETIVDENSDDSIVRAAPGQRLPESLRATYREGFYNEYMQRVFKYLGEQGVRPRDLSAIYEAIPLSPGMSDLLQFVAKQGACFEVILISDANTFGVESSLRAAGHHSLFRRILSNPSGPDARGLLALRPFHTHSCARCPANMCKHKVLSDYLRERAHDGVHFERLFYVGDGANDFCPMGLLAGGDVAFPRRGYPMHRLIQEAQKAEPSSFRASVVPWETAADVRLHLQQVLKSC
* hit, by the source's call; / = no result given. Only some compounds are listed: those with a hit (about 3.1% of all), similar ones and a draw of the others.

SMILES	HCV core dimer	VIM-2 inhibitor	SUMO HTRF inh	IMP-1 inhibitor	HCV NS3 hel inh	PHOSPHO1 block
O=C(Oc1c(Br)cc(C(=S)N2CCOCC2)cc1Br)c1ccc(Cl)cc1	1.6	1.4	2.3	-0.1	-9.5	95.9*
Cc1onc(-c2ccccc2Cl)c1C(=O)Nc1nnc(C(C)C)s1	-1.1	1.9	-13.7	-3.1	0.4	1.2
Cc1ccc(-c2c3c([nH]c(=S)c2C#N)CCCC3)o1	18.6	1.7	30.2	9.7*	31.1	83.5*
O=C1/C(=C\c2cccc(O)c2)SC(=S)N1Cc1ccccc1	-3.3	-0.4	-19.3	1.8	25.8	-7.8
NC(=S)N/N=C/c1ccc(-c2ccc([N+](=O)[O-])cc2)o1	49.9*	0.8	18.6	-1.7	8.4	-17.5
COc1ccc(OC)c(-n2c(-c3cc(-c4ccc(F)cc4)n[nH]3)n[nH]c2=S)c1	8.3	-1.9	8.7	-3.1	-5.1	90.7*
Oc1c(C=Nc2cccc3cccnc23)sc2ccccc12	-17.2	9.7*	-15.1	-2.2	7.0	19.1
O=C(CN1CCN(Cc2ccccc2)CC1)c1c[nH]c2ccccc12	0.6	0.2	13.7	-0.9	-2.3	80.4*
CCNCc1ccccc1OCc1ccccc1	-2.1	-3.0	4.9	-1.8	-7.2	68.6*
CC(C)CCC1(C)NC(=O)N(CC(=O)c2ccc[nH]2)C1=O (stereo unspecified)	15.7	/	/	/	/	/
O=c1c2ccccc2nc(-c2ccco2)n1CCCn1ccnc1	0.3	8.1*	26.3	-2.9	2.0	22.6
CN(C)c1ccnc2sc3c(SCc4ccc(Cl)cc4)ncnc3c12	1.1	-2.4	-11.9	-2.4	7.5	-5.8
CCn1c2nc(SCCN3CCOCC3)nnc2c2cc(C)cc(C)c21	1.4	12.1*	1.2	-3.5	9.2	42.2
Cc1ccc(NC(=O)Cn2ncc3c([nH]c4ccccc43)c2=O)cc1Cl	2.7	-2.1	47.0	-3.3	1.1	62.9*
COc1ccc(N2C(=O)C(Cl)=C(Nc3ccccc3O)C2=O)cc1	-6.1	-1.5	16.6	-4.1	4.5	69.5*
CC(C)(c1ccccc1)c1ccc(OCCCN2CCNCC2)cc1	-4.2	1.6	2.0	-2.1	-57.0	58.6
c1cncc(Nc2c3ccccc3nc3ccccc23)c1	-2.4	10.1*	14.4	-1.4	4.2	/
COC(=O)c1ccc(C2/C(=C(\O)c3ccc4c(c3)OCCO4)C(=O)C(=O)N2c2nnc(C)s2)cc1 (stereo unspecified)	-2.9	-1.0	17.8	-1.1	13.4	18.5
O=C(c1ccnc(Cl)c1)N1CCCC(N2CCN(c3ccccc3F)CC2)C1 (stereo unspecified)	-2.3	-3.3	0.8	-1.4	1.1	3.9
C[C@@H](C(O)c1ccccc1)N(C)C(=O)CCc1ccccc1 (stereo partly specified)	-16.6	-0.7	8.5	-1.6	13.9	-24.2
COc1ccccc1-n1c(CNC(=O)COc2ccccc2)n[nH]c1=S	-3.2	-2.3	20.5	-4.0	2.2	81.6*
CC1CCN(C2=C(NS(=O)(=O)c3ccc(Br)cc3)C(=O)c3ccccc3C2=O)CC1	4.6	6.2	67.9	0.6	4.7	2.8
COC(=O)c1ccc(NC(=O)Cn2nc(C)cc2C)cc1	1.9	-2.4	-7.0	-1.1	-0.8	32.4
Clc1ccc2[nH]c3c(NCCCN4CCOCC4)ncnc3c2c1	5.2	9.9*	-29.7	1.6	-15.4	6.8
COc1cccc(-n2c(SCC(=O)Nc3nc4ccccc4s3)nc3ccccc3c2=O)c1	12.6	-2.0	3.2	-1.7	-12.0	62.2*
Cc1ccc([N+](=O)[O-])cc1N=Nc1c(-c2ccc([N+](=O)[O-])cc2)[nH]n(C(N)=S)c1=O	/	-2.4	22.0	-1.5	1.5	16.1

Bioassay records: PubChem BioAssay, several laboratories
